In ChEMBL document CHEMBL1799931, “Synthesis, evaluation and metabolic studies of radiotracers containing a 4-(4-[18F]-fluorobenzyl)piperidin-1-yl moiety for the PET imaging of NR2B NMDA receptors” (Eur J Med Chem, 2011):

Assays:
Heart [1] = assay: Biodistribution in Sprague-Dawley rat heart at 3.2 to 18.6 MBq, iv after 120 mins by micro PET analysis; type: ADME, organism-based; conditions: in vivo, 2 h
How it was run: (§1)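 Male Sprague-Dawley rats (235-310 g) under isoflurane got 18F radiotracer (3.2-18.6 MBq) by tail-vein catheter, n = 3. Dynamic microPET scan for 120 min, then ex vivo tissue counting at 120 min post-injection. Values are %ID/g ± SEM.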

Thymus [2] = assay: Biodistribution in Sprague-Dawley rat thymus at 3.2 to 18.6 MBq, iv after 120 mins by micro PET analysis; type: ADME, organism-based; conditions: in vivo, 2 h; how it was run: as §1
Kidney [3] = assay: Biodistribution in Sprague-Dawley rat kidney at 3.2 to 18.6 MBq, iv after 120 mins by micro PET analysis; type: ADME, organism-based; conditions: in vivo, 2 h; how it was run: as §1
Rattus norvegicus [4] = assay: Biodistribution in Sprague-Dawley rat bladder at 3.2 to 18.6 MBq, iv after 120 mins by micro PET analysis; type: ADME, organism-based, Urinary bladder; conditions: in vivo, 2 h; how it was run: as §1
Cerebellum = assay: Biodistribution in Sprague-Dawley rat cerebellum at 3.2 to 18.6 MBq, iv after 120 mins by micro PET analysis; conditions: in vivo, 2 h
Brain [5] = assay: Biodistribution in Sprague-Dawley rat brain at 3.2 to 18.6 MBq, iv after 120 mins by micro PET analysis; type: ADME, organism-based; conditions: in vivo, 2 h; how it was run: as §1
[6] = Metabolic stability in Sprague-Dawley rat plasma assessed as half life by radio thin layer chromatography analysis; type: ADME, cell-free
How it was run: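 Anesthetized male Sprague-Dawley rats (235-330 g) given radiotracer (3.2-15.1 MBq). Femoral arterial blood was sampled over 90 min and plasma gamma-counted. Plasma was diluted with acetonitrile, centrifuged and run on silica radio-TLC with cold reference, giving parent and radiometabolite fractions.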

Pancreas [7] = assay: Biodistribution in Sprague-Dawley rat pancreas at 3.2 to 18.6 MBq, iv after 120 mins by micro PET analysis; type: ADME, organism-based; conditions: in vivo, 2 h; how it was run: as §1
Rattus norvegicus [8] = assay: Biodistribution in Sprague-Dawley rat cartilage at 3.2 to 18.6 MBq, iv after 120 mins by micro PET analysis; type: ADME, organism-based, Cartilage tissue; conditions: in vivo, 2 h; how it was run: as §1
Lung [9] = assay: Biodistribution in Sprague-Dawley rat lung at 3.2 to 18.6 MBq, iv after 120 mins by micro PET analysis; type: ADME, organism-based; conditions: in vivo, 2 h; how it was run: as §1
Spleen [10] = assay: Biodistribution in Sprague-Dawley rat spleen at 3.2 to 18.6 MBq, iv after 120 mins by micro PET analysis; type: ADME, organism-based; conditions: in vivo, 2 h; how it was run: as §1
Liver [11] = assay: Biodistribution in Sprague-Dawley rat liver at 3.2 to 18.6 MBq, iv after 120 mins by micro PET analysis; type: ADME, organism-based; conditions: in vivo, 2 h; how it was run: as §1
[12] = Biodistribution in Sprague-Dawley rat fat at 3.2 to 18.6 MBq, iv after 120 mins by micro PET analysis; type: ADME, organism-based, Adipose tissue; conditions: in vivo, 2 h; how it was run: as §1
Muscle tissue [13] = assay: Biodistribution in Sprague-Dawley rat muscle at 3.2 to 18.6 MBq, iv after 120 mins by micro PET analysis; type: ADME, organism-based; conditions: in vivo, 2 h; how it was run: as §1
Intestine [14] = assay: Biodistribution in Sprague-Dawley rat intestine at 3.2 to 18.6 MBq, iv after 120 mins by micro PET analysis; type: ADME, organism-based; conditions: in vivo, 2 h; how it was run: as §1
Bone [15] = assay: Biodistribution in Sprague-Dawley rat bone at 3.2 to 18.6 MBq, iv after 120 mins by micro PET analysis; type: ADME, organism-based, Bone element; conditions: in vivo, 2 h; how it was run: as §1
Hippocampus = assay: Biodistribution in Sprague-Dawley rat hippocampus at 3.2 to 18.6 MBq, iv after 120 mins by micro PET analysis; conditions: in vivo, 2 h
[16] = Biodistribution in Sprague-Dawley rat urine at 3.2 to 18.6 MBq, iv after 120 mins by micro PET analysis; type: ADME, organism-based; conditions: in vivo, 2 h; how it was run: as §1
[17] = biological target: T1, Glutamate NMDA receptor; GRIN1/GRIN2B (Homo sapiens, UniProt Q05586+Q13224); assay: Antagonist activity at human NR1a/NR2B receptor expressed in mouse fibroblast LMTK cells assessed as inhibition of Glu/Gly induced Ca2+ influx; type: functional, cell-based
[18] = biological target: T1, Glutamate NMDA receptor; GRIN1/GRIN2B; assay: Antagonist activity against NR1a/NR2B receptor transfected in human HEK293 cells assessed as inhibition of NMDA-induced Ca2+ influx; type: functional, cell-based
Mus musculus = assay: Analgesic activity in po dosed mouse assessed as licking behavior measured after 20 to 25 mins by formalin test; type: functional, organism-based
[19] = Biodistribution in Sprague-Dawley rat urine at 3.2 to 18.6 MBq, iv after 90 mins by micro PET analysis; type: ADME, organism-based; conditions: in vivo, 1.5 h
How it was run: (§2)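 Male Sprague-Dawley rats (235-310 g) under isoflurane got 18F radiotracer (3.2-18.6 MBq) by tail-vein catheter, n = 2. Dynamic microPET scan for 90 min, then ex vivo tissue counting at 90 min post-injection. Values are %ID/g ± SEM.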

Pancreas [20] = assay: Biodistribution in Sprague-Dawley rat pancreas at 3.2 to 18.6 MBq, iv after 90 mins by micro PET analysis; type: ADME, organism-based; conditions: in vivo, 1.5 h; how it was run: as §2
Liver [21] = assay: Biodistribution in Sprague-Dawley rat liver at 3.2 to 18.6 MBq, iv after 90 mins by micro PET analysis; type: ADME, organism-based; conditions: in vivo, 1.5 h; how it was run: as §2
Muscle tissue [22] = assay: Biodistribution in Sprague-Dawley rat muscle at 3.2 to 18.6 MBq, iv after 90 mins by micro PET analysis; type: ADME, organism-based; conditions: in vivo, 1.5 h; how it was run: as §2
Rattus norvegicus [23] = assay: Biodistribution in Sprague-Dawley rat bladder at 3.2 to 18.6 MBq, iv after 90 mins by micro PET analysis; type: ADME, organism-based, Urinary bladder; conditions: in vivo, 1.5 h; how it was run: as §2
Heart [24] = assay: Biodistribution in Sprague-Dawley rat heart at 3.2 to 18.6 MBq, iv after 90 mins by micro PET analysis; type: ADME, organism-based; conditions: in vivo, 1.5 h; how it was run: as §2
Kidney [25] = assay: Biodistribution in Sprague-Dawley rat kidney at 3.2 to 18.6 MBq, iv after 90 mins by micro PET analysis; type: ADME, organism-based; conditions: in vivo, 1.5 h; how it was run: as §2
Spleen [26] = assay: Biodistribution in Sprague-Dawley rat spleen at 3.2 to 18.6 MBq, iv after 90 mins by micro PET analysis; type: ADME, organism-based; conditions: in vivo, 1.5 h; how it was run: as §2
Rattus norvegicus [27] = assay: Biodistribution in Sprague-Dawley rat cartilage at 3.2 to 18.6 MBq, iv after 90 mins by micro PET analysis; type: ADME, organism-based, Cartilage tissue; conditions: in vivo, 1.5 h; how it was run: as §2
Brain [28] = assay: Biodistribution in Sprague-Dawley rat brain at 3.2 to 18.6 MBq, iv after 90 mins by micro PET analysis; type: ADME, organism-based; conditions: in vivo, 1.5 h; how it was run: as §2
[29] = Biodistribution in Sprague-Dawley rat fat at 3.2 to 18.6 MBq, iv after 90 mins by micro PET analysis; type: ADME, organism-based, Adipose tissue; conditions: in vivo, 1.5 h; how it was run: as §2
Intestine [30] = assay: Biodistribution in Sprague-Dawley rat intestine at 3.2 to 18.6 MBq, iv after 90 mins by micro PET analysis; type: ADME, organism-based; conditions: in vivo, 1.5 h; how it was run: as §2
Lung [31] = assay: Biodistribution in Sprague-Dawley rat lung at 3.2 to 18.6 MBq, iv after 90 mins by micro PET analysis; type: ADME, organism-based; conditions: in vivo, 1.5 h; how it was run: as §2
Bone [32] = assay: Biodistribution in Sprague-Dawley rat bone at 3.2 to 18.6 MBq, iv after 90 mins by micro PET analysis; type: ADME, organism-based, Bone element; conditions: in vivo, 1.5 h; how it was run: as §2
Thymus [33] = assay: Biodistribution in Sprague-Dawley rat thymus at 3.2 to 18.6 MBq, iv after 90 mins by micro PET analysis; type: ADME, organism-based; conditions: in vivo, 1.5 h; how it was run: as §2
[34] = biological target: Glutamate NMDA receptor; GRIN1/GRIN2A (Homo sapiens) (UniProt Q05586+Q12879); assay: Antagonist activity against NR1a/NR2A receptor transfected in human HEK293 cells assessed as inhibition of NMDA-induced Ca2+ influx at 10 uM; type: functional, cell-based
How it was run: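 HEK293 cells co-transfected 1:1 with NR1-1a plus NR2A-GFP or NR2B-GFP, D-APV (100 µM) after transfection, used at 24 h. Cells loaded with Fura-2/AM 45 min at 37 °C, then held in HBBSS with glycine, pH 7.45, at room temperature under perfusion. NMDA 100 µM for 30 s; ligands applied 60 s before and during.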

[35] = biological target: T1, Glutamate NMDA receptor; GRIN1/GRIN2B; assay: Displacement of [3H]-Ro-256981 from recombinant NR1/NR2B receptor; type: protein-complex assay

T1 sequence (Q13224 whole entry, other chains not shown): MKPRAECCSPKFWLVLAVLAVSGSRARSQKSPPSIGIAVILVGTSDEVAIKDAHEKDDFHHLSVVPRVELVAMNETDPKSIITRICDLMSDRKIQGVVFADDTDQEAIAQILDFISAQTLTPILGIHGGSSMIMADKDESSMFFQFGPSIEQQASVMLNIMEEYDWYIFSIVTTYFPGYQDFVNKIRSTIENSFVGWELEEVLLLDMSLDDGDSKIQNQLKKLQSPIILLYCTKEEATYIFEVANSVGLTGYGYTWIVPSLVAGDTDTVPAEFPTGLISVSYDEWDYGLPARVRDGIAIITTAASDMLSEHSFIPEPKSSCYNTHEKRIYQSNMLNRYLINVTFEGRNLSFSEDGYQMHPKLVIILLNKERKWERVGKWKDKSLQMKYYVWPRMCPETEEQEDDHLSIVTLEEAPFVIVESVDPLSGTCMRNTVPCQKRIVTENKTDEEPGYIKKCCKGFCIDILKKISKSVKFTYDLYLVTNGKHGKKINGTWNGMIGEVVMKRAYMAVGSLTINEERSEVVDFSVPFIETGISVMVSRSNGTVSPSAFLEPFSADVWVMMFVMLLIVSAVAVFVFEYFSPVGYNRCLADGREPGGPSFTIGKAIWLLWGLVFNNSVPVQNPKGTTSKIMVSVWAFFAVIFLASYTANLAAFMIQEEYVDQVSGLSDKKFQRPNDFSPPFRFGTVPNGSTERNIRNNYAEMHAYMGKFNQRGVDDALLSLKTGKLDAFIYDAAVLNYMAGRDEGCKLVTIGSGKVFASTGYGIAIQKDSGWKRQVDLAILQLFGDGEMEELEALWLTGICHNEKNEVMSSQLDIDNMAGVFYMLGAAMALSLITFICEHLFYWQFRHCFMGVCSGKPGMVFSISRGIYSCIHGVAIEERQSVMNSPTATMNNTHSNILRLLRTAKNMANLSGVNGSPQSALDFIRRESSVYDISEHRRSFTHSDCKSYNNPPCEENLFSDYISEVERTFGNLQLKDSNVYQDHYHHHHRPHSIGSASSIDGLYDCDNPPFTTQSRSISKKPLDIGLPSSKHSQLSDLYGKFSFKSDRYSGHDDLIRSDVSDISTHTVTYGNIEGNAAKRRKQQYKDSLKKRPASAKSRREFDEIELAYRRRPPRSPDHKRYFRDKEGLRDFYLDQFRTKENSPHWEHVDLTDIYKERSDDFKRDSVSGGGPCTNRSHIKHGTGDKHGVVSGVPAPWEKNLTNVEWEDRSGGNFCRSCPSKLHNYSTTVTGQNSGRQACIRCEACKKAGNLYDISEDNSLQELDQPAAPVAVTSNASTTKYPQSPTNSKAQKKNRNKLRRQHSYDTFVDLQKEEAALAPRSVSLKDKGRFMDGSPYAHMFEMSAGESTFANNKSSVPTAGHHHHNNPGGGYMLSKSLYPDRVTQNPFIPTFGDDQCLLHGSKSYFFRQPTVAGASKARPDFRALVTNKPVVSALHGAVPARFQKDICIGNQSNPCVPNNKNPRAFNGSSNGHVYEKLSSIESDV

O=C(Nc1ccc2[nH]c(=O)oc2c1)C(=O)N1CCC(Cc2ccc([18F])cc2)CC1
Drug uptake (Heart [1]): 0.076 % ID/g | Drug uptake (Thymus [2]): 0.057 % ID/g | Drug uptake (Kidney [3]): 0.377 % ID/g | Drug uptake (Rattus norvegicus [4]): 0.175 % ID/g | Drug uptake (Cerebellum): 0.046 % ID/g | Drug uptake (Brain [5]): 0.054 % ID/g | half-life [6]: 50 min | Drug uptake (Pancreas [7]): 0.08 % ID/g | Drug uptake (Rattus norvegicus [8]): 0.776 % ID/g | Drug uptake (Lung [9]): 0.132 % ID/g | Drug uptake (Spleen [10]): 0.169 % ID/g | Drug uptake (Liver [11]): 1.365 % ID/g | Drug uptake [12]: 0.056 % ID/g | Drug uptake (Muscle tissue [13]): 0.069 % ID/g | Drug uptake (Intestine [14]): 0.107 % ID/g | Drug uptake (Bone [15]): 0.397 % ID/g | Drug uptake (Hippocampus): 0.064 % ID/g | Drug uptake [16]: 3.237 % ID/g

CS(=O)(=O)Nc1ccc2nc(CN3CCC(Cc4ccccc4)CC3)[nH]c2c1
IC50 [17]: 1.4 nM | IC50 [18]: 50.3 nM

Oc1ccc2[nH]c(CN3CCC(Cc4ccc([18F])cc4)CC3)nc2c1
Drug uptake (Heart [1]): 0.068 % ID/g | Drug uptake (Thymus [2]): 0.225 % ID/g | Drug uptake (Kidney [3]): 0.384 % ID/g | Drug uptake (Rattus norvegicus [4]): 0.373 % ID/g | Drug uptake (Cerebellum): 0.035 % ID/g | Drug uptake (Brain [5]): 0.035 % ID/g | half-life [6]: 35 min | Drug uptake (Pancreas [7]): 0.391 % ID/g | Drug uptake (Lung [9]): 0.445 % ID/g | Drug uptake (Spleen [10]): 0.305 % ID/g | Drug uptake (Liver [11]): 2.255 % ID/g | Drug uptake [12]: 0.098 % ID/g | Drug uptake (Muscle tissue [13]): 0.044 % ID/g | Drug uptake (Intestine [14]): 0.188 % ID/g | Drug uptake (Bone [15]): 1.576 % ID/g | Drug uptake (Hippocampus): 0.037 % ID/g | Drug uptake [16]: 1.327 % ID/g

O=C(Nc1ccc2nc(O)sc2c1)C(=O)N1CCC(Cc2ccccc2)CC1
ED50 (Mus musculus): 0.5 mg/kg

[18F]c1ccc(CC2CCNCC2)cc1
Drug uptake [19]: 10.125 % ID/g | Drug uptake (Pancreas [20]): 0.285 % ID/g | Drug uptake (Liver [21]): 2.307 % ID/g | Drug uptake (Muscle tissue [22]): 0.145 % ID/g | Drug uptake (Rattus norvegicus [23]): 0.542 % ID/g | half-life [6]: 10 min | Drug uptake (Heart [24]): 0.135 % ID/g | Drug uptake (Kidney [25]): 1.206 % ID/g | Drug uptake (Spleen [26]): 0.322 % ID/g | Drug uptake (Rattus norvegicus [27]): 2.312 % ID/g | Drug uptake (Brain [28]): 0.395 % ID/g | Drug uptake [29]: 0.052 % ID/g | Drug uptake (Intestine [30]): 0.902 % ID/g | Drug uptake (Lung [31]): 0.507 % ID/g | Drug uptake (Bone [32]): 0.75 % ID/g | Drug uptake (Thymus [33]): 0.187 % ID/g

O=C(Nc1ccc2[nH]c(=O)sc2c1)C(=O)N1CCC(Cc2ccc(F)cc2)CC1
inhibition [34]: 13.2% | IC50 [18]: 840 nM

Cc1ccc(CC2CCN(C(=O)C(=O)Nc3ccc4c(c3)CC(=O)N4)CC2)cc1
ED50 (Mus musculus): 0.5 mg/kg

CC(C(O)c1ccc(O)cc1)N1CCC(Cc2ccccc2)CC1 (stereo not given)
inhibition [34]: 22.3%

O=C(Nc1ccc2nc(O)oc2c1)C(=O)N1CCC(Cc2ccccc2)CC1
IC50 [35]: 4 nM | ED50 (Mus musculus; Mus musculus, po, read-out: ED50): 0.5 mg/kg
